Assay results from ChEMBL document CHEMBL1153525, “Adenosine A2A receptor-antagonist/dopamine D2 receptor-agonist bivalent ligands as pharmacological tools to detect A2A-D2 receptor heteromers” (J Med Chem, 2009).
Active and inactive are the calls of the source. The rule behind the calls is not given here.

Experiments:
[1] = tested on: Dopamine D2 receptor (Homo sapiens); test: Displacement of [3H]YM09151-2 from human A2aR/D2R (long isoform) heteromer expressed in mouse Ltk cells by scintillation counting
[2] = Displacement of [3H]YM09151-2 from D2R (long isoform) dimer in lamb striatum membrane high affinity macroscopic equilibrium dissociation constant by scintillation counting; format: cell membranes, Ovis aries
Summary of the method: (§1)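 Lamb striatal membranes (0.3-0.5 mg protein/mL) were incubated 2 h at 25 °C in 50 mM Tris-HCl pH 7.4 with 10 mM MgCl2 and 2 U/mL ADA. Radioligand was 2.1 nM [3H]ZM241385 (A2AR) or 0.9 nM [3H]YM09151-2 (D2R), against 11 competitor concentrations from 0.1 nM to 50 μM in triplicate. Nonspecific binding used 50 μM unlabeled radioligand. After GF/C filtration, counts were fitted to a two-state dimer model for KDB1 and KDB2; three experiments.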

[3] = Displacement of [3H]YM09151-2 from D2R (long isoform) dimer in lamb striatum membrane low affinity macroscopic equilibrium dissociation constant by scintillation counting; format: cell membranes, Ovis aries
Summary of the method: as §1

[4] = biological target: Adenosine A2A receptor (Homo sapiens) (UniProt P29274); test: Displacement of [3H]ZM241385 from human A2aR/D2R (long isoform) heteromer expressed in mouse Ltk cells by scintillation counting; format: cell-based
Summary of the method: (§2)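 Mouse Ltk fibroblasts were transiently transfected with human A2AR, human D2R (long isoform) or both, and membranes were prepared 48 h later. Membranes were incubated 2 h at 25 °C in 50 mM Tris-HCl pH 7.4 with 10 mM MgCl2 and 2 U/mL ADA, plus 2.1 nM [3H]ZM241385 or 1.9 nM [3H]YM09151-2 and 1 μM test compound. Bound ligand was counted after filtration and expressed as % of specific binding without displacer; three independent experiments.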
Target sequence in this assay (P29274 whole entry, canonical isoform): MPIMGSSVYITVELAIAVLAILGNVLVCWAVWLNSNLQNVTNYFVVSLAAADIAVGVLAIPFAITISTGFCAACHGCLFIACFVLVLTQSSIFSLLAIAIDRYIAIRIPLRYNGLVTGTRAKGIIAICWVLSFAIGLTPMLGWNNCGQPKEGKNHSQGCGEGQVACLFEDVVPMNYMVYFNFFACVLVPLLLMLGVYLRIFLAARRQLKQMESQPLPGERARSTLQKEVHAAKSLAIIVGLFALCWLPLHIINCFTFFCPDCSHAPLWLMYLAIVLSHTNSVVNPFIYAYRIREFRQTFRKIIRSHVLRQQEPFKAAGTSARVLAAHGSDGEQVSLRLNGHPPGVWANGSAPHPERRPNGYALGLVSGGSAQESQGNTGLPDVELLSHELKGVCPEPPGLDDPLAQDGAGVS

[5] = biological target: Adenosine A2A receptor (Homo sapiens) (UniProt P29274); test: Displacement of [3H]ZM241385 from human A2aR/D2R (long isoform) coexpressed in mouse Ltk cells by scintillation counting; format: cell-based
Summary of the method: as §2
Target sequence in this assay (P29274 whole entry, canonical isoform): as above

[6] = Displacement of [3H]ZM241385 from A2aR dimer in lamb striatum membrane assessed as high affinity macroscopic equilibrium dissociation constant by scintillation counting; format: cell membranes, Ovis aries
Summary of the method: as §1

[7] = biological target: D(2) dopamine receptor (Homo sapiens) (UniProt P14416); test: Displacement of [3H]YM09151-2 from human D2R expressed in mouse Ltk cells by scintillation counting relative to control; format: cell-based
Summary of the method: as §2

[8] = biological target: Adenosine A2A receptor (Homo sapiens) (UniProt P29274); test: Displacement of [3H]ZM241385 from human A2aR expressed in mouse Ltk cells at 1 uM by scintillation counting relative to control; format: cell-based
Summary of the method: as §2
Target sequence in this assay (P29274 whole entry, canonical isoform): as above

[9] = biological target: Adenosine A2A receptor (Homo sapiens) (UniProt P29274); test: Displacement of [3H]ZM241385 from human A2AR expressed in mouse Ltk cells at 1 uM by scintillation counting relative to control
Target sequence in this assay (P29274 whole entry, looked up, canonical isoform): as the sequence (P29274 whole entry, canonical isoform) above

[10] = biological target: Adenosine A2A receptor (Homo sapiens) (UniProt P29274); test: Displacement of [3H]ZM241385 from human A2aR expressed in mouse Ltk cells by scintillation counting relative to control; format: cell-based
Summary of the method: as §2
Target sequence in this assay (P29274 whole entry, canonical isoform): as above

[11] = biological target: Adenosine A2A receptor (Homo sapiens) (UniProt P29274); test: Antagonist activity at human A2aR expressed in HEK293 cells assessed as inhibition of CGS-21680-induced cAMP production at 10 uM; format: functional, cell-based
Summary of the method: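 Human A2AR was transiently expressed in HEK-293 cells, which were held 16 h serum-free with 1.5 U/mL ADA and used 48 h post-transfection. Cells were preincubated 10 min at 37 °C with 50 μM zardaverine, 10 mM MgCl2 and 1.5 U/mL ADA. Ligand at 10 μM was given alone, or 10 min before 200 nM CGS 21680 (10-15 min). cAMP was measured by [3H]cAMP assay, as % of CGS 21680 response; three independent experiments.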
Target sequence in this assay (P29274 whole entry, canonical isoform): as above

[12] = biological target: Adenosine A2A receptor (Homo sapiens) (UniProt P29274); test: Agonist activity at human A2aR expressed in HEK293 cells assessed as cAMP accumulation at 10 uM
Target sequence in this assay (P29274 whole entry, canonical isoform): as above

[13] = biological target: D(2) dopamine receptor (Homo sapiens) (UniProt P14416); test: Agonist activity at human D2R receptor expressed In HEK293 cells assessed as decrease in forskolin-induced cAMP level at 10 uM; format: functional, cell-based; set-up: scale not given: the % may be the effect or the level left
Summary of the method: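 HEK-293 cells transiently transfected with human D2R (long isoform) were kept 16 h in serum-free medium, then used 48 h after transfection. Cells were preincubated 10 min at 37 °C with 50 μM zardaverine in serum-free medium with 10 mM MgCl2. Test ligand at 10 μM was added, then 10 μM forskolin for 15 min. Cells were extracted with HClO4 and cAMP was measured by [3H]cAMP assay, as % of forskolin-induced level; three independent experiments.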

D(2) dopamine receptor (Homo sapiens), sequence (P14416 whole entry, canonical isoform): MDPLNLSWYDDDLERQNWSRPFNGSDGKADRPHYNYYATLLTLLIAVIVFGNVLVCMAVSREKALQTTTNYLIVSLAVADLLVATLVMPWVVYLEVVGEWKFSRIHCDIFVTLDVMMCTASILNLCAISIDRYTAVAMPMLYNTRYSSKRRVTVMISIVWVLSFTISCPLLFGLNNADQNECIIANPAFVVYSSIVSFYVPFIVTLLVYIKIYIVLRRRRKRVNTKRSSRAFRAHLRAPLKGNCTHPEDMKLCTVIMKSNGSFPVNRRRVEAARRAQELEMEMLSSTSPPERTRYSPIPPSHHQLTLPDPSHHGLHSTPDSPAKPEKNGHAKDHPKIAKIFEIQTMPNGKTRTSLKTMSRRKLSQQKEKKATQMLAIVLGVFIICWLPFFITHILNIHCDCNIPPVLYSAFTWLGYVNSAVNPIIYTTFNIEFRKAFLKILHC

Row | SMILES | Activity [1] | Ki [2] [nM] | Ki [3] [nM] | Activity [4] | Activity [5] | Ki [6] [nM] | Activity [7] | Activity [8] | Activity [9] | Activity [10] | Activity [11] | Activity [12] | Activity [13] [%]
1 | CCCN(CCc1ccc(NC(=O)CCC(N)C(=O)NCCCCC(NC(=O)C(CCCCNC(C)=O)NC(C)=O)C(N)=O)cc1)C1CCc2c(O)cccc2C1 (configuration not stated) | Active | 4 | 9000 |  |  |  |  |  |  |  |  |  | 
2 | CCCN(CCc1ccc(NC(=O)CCC(N)C(=O)NCCCCC(NC(=O)C(CCCCNC(=O)C(N)CCCCNC(=O)COc2ccc(-c3nc4c([nH]3)c(=O)n(CCC)c(=O)n4CCC)cc2)NC(C)=O)C(N)=O)cc1)C1CCc2c(O)cccc2C1 (configuration not stated) | Active | 1 | 9000 | Active | Active | 55 |  |  |  |  |  |  | 
3 | CCCN(CCc1ccc(NC(=O)CCC(N)C(=O)NCCCCC(NC(=O)CCC(=O)NCCOCCOCCNC(=O)CCC(=O)NCCOCCOCCNC(=O)C(CCCCNC(C)=O)NC(C)=O)C(N)=O)cc1)C1CCc2c(O)cccc2C1 (configuration not stated) | Active | 11 | 12000 |  |  |  |  |  |  |  |  |  | 
4 | CCCn1c(=O)c2[nH]c(-c3ccc(OCC(=O)NCCCCC(N)C(=O)NCCCCC(NC(C)=O)C(=O)NCCOCCOCCNC(=O)CCC(=O)NC(CCCCNC(C)=O)C(N)=O)cc3)nc2n(CCC)c1=O (configuration not stated) |  |  |  |  |  | 246 | inactive | Active | Active |  |  |  | 
5 | CCCn1c(=O)c2[nH]c(-c3ccc(OCC(=O)NCCCCC(N)C(=O)NCCCCC(NC(C)=O)C(=O)NCCOCCOCCNC(=O)CCC(=O)NCCOCCOCCNC(=O)CCC(=O)NCCOCCOCCNC(=O)CCC(=O)NC(CCCCNC(C)=O)C(N)=O)cc3)nc2n(CCC)c1=O (configuration not stated) |  |  |  |  |  | 364 |  | Active | Active |  |  |  | 
6 | CCCN(CCc1ccc(NC(=O)CCC(N)C(=O)NCCCCC(NC(=O)CCC(=O)NCCOCCOCCNC(=O)C(CCCCNC(C)=O)NC(C)=O)C(N)=O)cc1)C1CCc2c(O)cccc2C1 (configuration not stated) | Active | 11 | 15000 |  |  |  | inactive | Active | Active | inactive |  |  | 
7 | CCCN(CCc1ccc(NC(=O)CCC(N)C(=O)NCCCCC(NC(=O)CCC(=O)NCCOCCOCCNC(=O)CCC(=O)NCCOCCOCCNC(=O)CCC(=O)NCCOCCOCCNC(=O)C(CCCCNC(=O)C(N)CCCCNC(=O)COc2ccc(-c3nc4c([nH]3)c(=O)n(CCC)c(=O)n4CCC)cc2)NC(C)=O)C(N)=O)cc1)C1CCc2c(O)cccc2C1 (configuration not stated) | Active | 1.8 | 500 | Active | Active | 50 | inactive | Active | Active |  | Active | inactive | 78
8 | CCCN(CCc1ccc(NC(=O)CCC(N)C(=O)NCCCCC(NC(=O)CCC(=O)NCCOCCOCCNC(=O)CCC(=O)NCCOCCOCCNC(=O)CCC(=O)NCCOCCOCCNC(=O)C(CCCCNC(C)=O)NC(C)=O)C(N)=O)cc1)C1CCc2c(O)cccc2C1 (configuration not stated) | Active | 13 | 9000 |  |  |  | inactive | Active | Active | inactive |  |  | 
9 | CCCN(CCc1ccc(NC(=O)CCC(N)C(=O)NCCCCC(NC(=O)CCC(=O)NCCOCCOCCNC(=O)C(CCCCNC(=O)C(N)CCCCNC(=O)COc2ccc(-c3nc4c([nH]3)c(=O)n(CCC)c(=O)n4CCC)cc2)NC(C)=O)C(N)=O)cc1)C1CCc2c(O)cccc2C1 (configuration not stated) | Active | 1.1 | 7000 | Active | Active | 59 | inactive | Active | Active |  | Active | inactive | 87
10 | CCCN(CCc1ccc(NC(=O)CCC(N)C(=O)NCCCCC(NC(=O)CCC(=O)NCCOCCOCCNC(=O)CCC(=O)NCCOCCOCCNC(=O)CCC(=O)NCCOCCOCCNC(=O)CCC(=O)NCCOCCOCCNC(=O)CCC(=O)NCCOCCOCCNC(=O)CCC(=O)NCCOCCOCCNC(=O)CCC(=O)NCCOCCOCCNC(=O)C(CCCCNC(=O)C(N)CCCCNC(=O)COc2ccc(-c3nc4c([nH]3)c(=O)n(CCC)c(=O)n4CCC)cc2)NC(C)=O)C(N)=O)cc1)C1CCc2c(O)cccc2C1 (configuration not stated) | Active |  |  | Active | Active |  | inactive |  |  |  |  |  | 
11 | CCCN(CCc1ccc(NC(=O)CCC(N)C(=O)NCCCCC(NC(=O)CCC(=O)NCCOCCOCCNC(=O)CCC(=O)NCCOCCOCCNC(=O)C(CCCCNC(=O)C(N)CCCCNC(=O)COc2ccc(-c3nc4c([nH]3)c(=O)n(CCC)c(=O)n4CCC)cc2)NC(C)=O)C(N)=O)cc1)C1CCc2c(O)cccc2C1 (configuration not stated) | Active | 1.1 | 1400 | Active | Active | 80 |  |  |  |  |  |  | 
